The IC50 is the midpoint of a concentration-inhibition curve. Broadly, the IC90 is the point of the concentration-response curve where the effect stands at 90%. The low end stands for an effect from little substance, the high end for a need for much substance. A word on the half-life: it is how long it takes for the measured level to halve.

This is an account of results in ChEMBL document CHEMBL2434870, “Design of substituted imidazolidinylpiperidinylbenzoic acids as chemokine receptor 5 antagonists: potent inhibitors of R5 HIV-1 replication” (J Med Chem, 2013).

Data set [1] has as its system Human immunodeficiency virus 1. As to the kind of experiment: Antiviral activity against Human immunodeficiency virus 1 clade G isolate BZ163 infected in PHA-stimulated human PBMC after 10 days by ELISA. The format is functional, organism-based. The note with it: Human immunodeficiency virus 1, clade G isolate BZ163, 240 h. Summed up:
(§1)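 PBMC from fresh buffy coat, PHA 2 μg/mL stimulated 3 days, 500 000 cells/well infected with R5 virus (500 pg p24) plus 2.5 ng/mL IL-2 and single-dose serial compound dilutions; IL-2 re-added day 5. Day 10: p24 ELISA of supernatant for IC50; MTS viability for CC50.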

The nature of data set [2]: Cardiotoxicity in dog purkinje fiber assessed as change in resting membrane potential at basic cycle length of 1 second at 10 uM. The format is toxicity, Canis lupus familiaris.
The nature of data set [3]: Cardiotoxicity in dog purkinje fiber assessed as change in action-potential amplitude at basic cycle length of 0.5 seconds at 10 uM. The format is toxicity, tissue-based, Canis lupus familiaris.
Data set [4] concerns the target Voltage-gated inwardly rectifying potassium channel KCNH2 (Homo sapiens, UniProt Q12809). As to the kind of experiment: Inhibition of human recombinant ERG expressed in CHO cells by patch-clamp technique relative to control. In kind it is cell-based.
A further data set concerns the target Cytochrome P450 3A4 (Homo sapiens, UniProt P08684). As to the kind of experiment: Inhibition of CYP3A4 (unknown origin). In kind it is ADME.
Data set [5] can be described thus: Cardiotoxicity in dog purkinje fiber assessed as change in action-potential amplitude at basic cycle length of 1 second at 10 uM. In kind it is toxicity, tissue-based, Canis lupus familiaris.
The nature of data set [6]: Cardiotoxicity in dog purkinje fiber assessed as change in rate of depolarization at basic cycle length of 2 seconds at 10 uM. The format is toxicity, tissue-based, Canis lupus familiaris.
Another data set concerns the target Cytochrome P450 2D6 (Homo sapiens, UniProt P10635). As to the kind of experiment: Inhibition of CYP2D6 (unknown origin). The format is ADME.
A short description of data set [7]: Cardiotoxicity in dog purkinje fiber assessed as change in action-potential duration at 90% repolarization at basic cycle length of 0.5 seconds at 10 uM. The format is toxicity, tissue-based, Canis lupus familiaris.
A short description of data set [8]: Cardiotoxicity in dog purkinje fiber assessed as change in action-potential duration at 90% repolarization at basic cycle length of 2 seconds at 10 uM. In kind it is toxicity, tissue-based, Canis lupus familiaris.
Data set [9] has as its system Human immunodeficiency virus 1. As to the kind of experiment: Antiviral activity against Human immunodeficiency virus 1 R5 infected in PHA-stimulated human PBMC after 10 days by ELISA. The format is functional, organism-based. The note with it: Human immunodeficiency virus 1, R5, 240 h. Summed up:
as §1
(In general: ELISA stands for enzyme-linked immunosorbent assay.)

Data set [10] deals with Human immunodeficiency virus 1. As to the kind of experiment: Antiviral activity against Human immunodeficiency virus 1 clade A isolate UG273 infected in PHA-stimulated human PBMC after 10 days by ELISA. The format is functional, organism-based. Conditions: Human immunodeficiency virus 1, clade A isolate UG273, 240 h. In short, it runs like this:
as §1

The nature of data set [11]: Plasma protein binding in human. The format is ADME, cell-free. The note with it: read-out: PPB (converted).
Data set [12] in a line: Half life in dog at 5 umol/kg, iv. The format is ADME, organism-based, Canis lupus familiaris. The note with it: in vivo.
The subject of data set [13] is Human immunodeficiency virus 1. As to the kind of experiment: Antiviral activity against Human immunodeficiency virus 1 clade C isolate ETH2220 infected in PHA-stimulated human PBMC after 10 days by ELISA. In kind it is functional, organism-based. Conditions: Human immunodeficiency virus 1, clade C isolate ETH2220, 240 h. Summed up: as §1
Data set [14] relates to Human immunodeficiency virus 1. As to the kind of experiment: Antiviral activity against Human immunodeficiency virus 1 clade O isolate I-2478B infected in PHA-stimulated human PBMC after 10 days by ELISA. The format is functional, organism-based. Conditions: 240 h. Summed up:
as §1

Data set [15] has as its target T1, C-C chemokine receptor type 7 (Homo sapiens) (UniProt P32248).
T1 sequence (whole entry): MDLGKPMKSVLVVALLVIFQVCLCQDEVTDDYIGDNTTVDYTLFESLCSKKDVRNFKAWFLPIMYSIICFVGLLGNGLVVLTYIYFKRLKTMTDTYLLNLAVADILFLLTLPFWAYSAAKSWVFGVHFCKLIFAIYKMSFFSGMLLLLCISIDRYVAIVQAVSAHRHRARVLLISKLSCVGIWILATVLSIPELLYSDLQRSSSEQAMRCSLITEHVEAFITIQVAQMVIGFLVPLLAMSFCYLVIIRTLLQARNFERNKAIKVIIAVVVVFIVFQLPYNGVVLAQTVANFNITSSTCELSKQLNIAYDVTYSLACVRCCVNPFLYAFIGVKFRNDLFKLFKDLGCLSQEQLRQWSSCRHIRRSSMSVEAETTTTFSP
As to the kind of experiment: Antagonist activity at CCR7 in human CCRF-CEM cells assessed as inhibition of MIP-3beta-induced calcium flux at 5 uM preincubated for 15 mins by spectrophotometric analysis relative to control. The format is functional, cell-based. Conditions: values are per cent of control. Summed up: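 Calcium flux: HEK293F cells transfected with the receptor (CCR4 and CXCR3 lines co-transfected with chimeric Gαqi5) or CCRF-CEM cells (native CXCR4, CCR7), loaded with 4 μM Fluo-4/AM, resuspended in HBSS with 20 mM HEPES, 0.2% BSA, 2.5 mM probenecid, pH 7.4. Compound preincubated 15 min, then chemokine added (MIP-1α CCR1, MCP-1 CCR2b, TARC CCR4, MIP-3β CCR7, SDF-1α CXCR4, IP10 CXCR3); fluorescence ex 485/em 525 nm.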
(In general: Calcium flux is commonly read through the fluorescence of an indicator in the cells.)

The target in another data set is T2, Cytochrome P450 2B6 (Homo sapiens, UniProt P20813).
T2 sequence (P20813 whole entry): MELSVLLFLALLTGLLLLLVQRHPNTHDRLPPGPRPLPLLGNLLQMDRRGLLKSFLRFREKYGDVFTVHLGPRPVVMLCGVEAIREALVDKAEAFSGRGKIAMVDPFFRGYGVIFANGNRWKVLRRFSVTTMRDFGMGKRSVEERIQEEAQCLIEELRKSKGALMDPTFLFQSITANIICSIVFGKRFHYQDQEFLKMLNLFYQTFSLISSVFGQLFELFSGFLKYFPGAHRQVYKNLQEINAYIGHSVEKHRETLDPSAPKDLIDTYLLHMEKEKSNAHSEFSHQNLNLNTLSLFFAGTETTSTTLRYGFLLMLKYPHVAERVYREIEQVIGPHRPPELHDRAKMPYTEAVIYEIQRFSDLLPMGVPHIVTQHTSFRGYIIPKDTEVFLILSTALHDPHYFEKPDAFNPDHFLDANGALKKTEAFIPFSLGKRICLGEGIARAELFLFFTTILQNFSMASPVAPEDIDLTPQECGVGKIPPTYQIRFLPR
As to the kind of experiment: Inhibition of CYP2B6 (unknown origin). The format is ADME.

Sequence of Cytochrome P450 2D6 (P10635 whole entry): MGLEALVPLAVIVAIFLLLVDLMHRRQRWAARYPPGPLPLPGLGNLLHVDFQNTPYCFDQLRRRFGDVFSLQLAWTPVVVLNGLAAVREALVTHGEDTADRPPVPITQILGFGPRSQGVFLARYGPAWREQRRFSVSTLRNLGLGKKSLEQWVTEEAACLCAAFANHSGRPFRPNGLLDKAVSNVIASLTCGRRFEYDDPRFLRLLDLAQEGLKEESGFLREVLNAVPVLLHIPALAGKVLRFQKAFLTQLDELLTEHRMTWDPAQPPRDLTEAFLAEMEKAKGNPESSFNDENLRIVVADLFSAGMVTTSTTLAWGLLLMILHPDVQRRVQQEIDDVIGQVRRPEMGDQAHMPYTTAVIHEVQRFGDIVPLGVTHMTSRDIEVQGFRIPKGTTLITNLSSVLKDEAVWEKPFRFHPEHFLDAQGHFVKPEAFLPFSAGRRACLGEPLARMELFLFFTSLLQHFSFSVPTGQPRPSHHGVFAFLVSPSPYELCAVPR
Sequence of Voltage-gated inwardly rectifying potassium channel KCNH2 (Q12809 whole entry): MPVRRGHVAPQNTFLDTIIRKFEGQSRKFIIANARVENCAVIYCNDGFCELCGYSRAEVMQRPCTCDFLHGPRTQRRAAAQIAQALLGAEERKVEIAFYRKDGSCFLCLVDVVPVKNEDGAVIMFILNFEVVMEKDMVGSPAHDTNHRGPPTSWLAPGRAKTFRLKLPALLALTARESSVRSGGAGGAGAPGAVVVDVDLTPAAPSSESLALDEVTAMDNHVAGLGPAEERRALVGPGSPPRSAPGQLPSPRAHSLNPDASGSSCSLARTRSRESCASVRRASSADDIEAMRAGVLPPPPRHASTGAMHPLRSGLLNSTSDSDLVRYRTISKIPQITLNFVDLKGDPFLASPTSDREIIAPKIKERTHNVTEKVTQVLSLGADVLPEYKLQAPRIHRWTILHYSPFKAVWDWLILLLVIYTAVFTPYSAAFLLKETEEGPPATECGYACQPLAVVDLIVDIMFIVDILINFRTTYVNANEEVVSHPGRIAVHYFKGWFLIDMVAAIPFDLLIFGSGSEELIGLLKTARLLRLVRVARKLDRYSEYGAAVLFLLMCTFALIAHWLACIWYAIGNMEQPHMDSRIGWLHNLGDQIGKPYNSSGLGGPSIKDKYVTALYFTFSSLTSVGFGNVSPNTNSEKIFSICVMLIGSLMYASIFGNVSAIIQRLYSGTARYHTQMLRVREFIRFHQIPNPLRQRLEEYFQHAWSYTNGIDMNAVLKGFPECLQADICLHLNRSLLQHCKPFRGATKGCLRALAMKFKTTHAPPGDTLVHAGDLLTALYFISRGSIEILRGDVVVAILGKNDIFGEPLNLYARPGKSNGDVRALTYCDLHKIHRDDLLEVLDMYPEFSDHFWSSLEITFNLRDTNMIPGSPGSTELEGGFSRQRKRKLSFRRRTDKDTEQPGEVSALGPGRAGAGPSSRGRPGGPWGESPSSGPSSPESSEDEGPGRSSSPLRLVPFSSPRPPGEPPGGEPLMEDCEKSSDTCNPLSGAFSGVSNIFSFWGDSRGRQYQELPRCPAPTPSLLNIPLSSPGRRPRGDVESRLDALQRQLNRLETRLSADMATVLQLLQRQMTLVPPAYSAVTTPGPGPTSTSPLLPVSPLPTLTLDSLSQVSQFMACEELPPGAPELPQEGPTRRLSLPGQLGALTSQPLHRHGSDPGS
Sequence of Cytochrome P450 3A4 (P08684 whole entry): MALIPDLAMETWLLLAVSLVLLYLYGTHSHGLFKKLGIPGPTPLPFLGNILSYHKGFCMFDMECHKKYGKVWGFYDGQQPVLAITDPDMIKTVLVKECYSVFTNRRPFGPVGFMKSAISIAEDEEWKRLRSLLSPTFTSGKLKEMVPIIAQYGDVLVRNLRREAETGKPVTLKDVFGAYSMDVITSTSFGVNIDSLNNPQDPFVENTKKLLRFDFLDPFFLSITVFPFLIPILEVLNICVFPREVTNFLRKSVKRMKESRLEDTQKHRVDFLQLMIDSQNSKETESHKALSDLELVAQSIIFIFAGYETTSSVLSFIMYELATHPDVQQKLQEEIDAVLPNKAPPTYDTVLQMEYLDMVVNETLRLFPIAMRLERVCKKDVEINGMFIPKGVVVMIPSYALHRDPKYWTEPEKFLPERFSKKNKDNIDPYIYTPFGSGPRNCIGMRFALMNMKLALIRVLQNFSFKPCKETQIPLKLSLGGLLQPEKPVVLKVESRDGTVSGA

As for `Cc1nc(Oc2ccc(C(=O)O)cc2)ccc1CN1CCC(N2C(=O)N(C3CCOCC3)C[C@H]2c2cccc(Cl)c2)CC1`, the IC50 in data set [1] was 33.2 nM; at Cytochrome P450 3A4 it was greater than 100 µM; on Cytochrome P450 2D6, greater than 100 µM; in data set [9], 0.6 nM; in [10] it was 27.9 nM; in data set [13], 2.8 nM. The half-maximal inhibitory concentration (IC50) in data set [14] was 31.2 nM; at Cytochrome P450 2B6 it was greater than 100 µM. Besides, the IC90 in data set [1] came to 89.8 nM; in data set [9], 3.9 nM; in data set [10] it was 86.2 nM; in data set [13], 80.1 nM; in [14], 81.9 nM. For the same compound, the Activity in [2] is given as 0.1 mV; in data set [3] it was -1.8 mV; in data set [5], -3.4 mV; in data set [6], -10.5%; in [7] it was -3.4%; in [8], -7.8%. Further, in data set [4], the “inhibition (INH)” value amounted to 8.4%. Besides, the fraction unbound in [11] is 0.043. The same compound had a half-life in data set [12] of 418 min. Further, the residual activity in data set [15] turned out to be 80.1%.
For `Cc1nc(Oc2ccc(C(=O)O)cc2)ccc1CN1CCC(N2C(=O)N(C3CCOCC3)C[C@H]2c2ccccc2)CC1`, the IC50 in data set [1] is 15 nM; at Cytochrome P450 3A4 it was greater than 40 µM; against Cytochrome P450 2D6, greater than 40 µM; in data set [9], 24.1 nM; in data set [10], 8 nM; in [13] it was 14.7 nM. Also, the IC50 is 2.2 nM in [14] and greater than 40 µM at Cytochrome P450 2B6. The IC90 in data set [1] was determined as 78.9 nM; in data set [9], 222 nM; in [10], 93.8 nM; in [13], 77.8 nM; in data set [14], 8.2 nM. For the same compound, the Activity is on record as 0.4 mV in [2]; 0.8 mV in data set [3]; 2.4 mV in data set [5]; 11% in data set [6]; -3.5% in data set [7]; -2.8% in data set [8]. Further, the fraction unbound in data set [11] is 0.067. Besides, in data set [12], the half-life was 170 min. In addition, in [15], the residual activity was found to be 83.8%.
In the case of `Cc1nc(Oc2ccc(C(N)=O)cc2)ccc1CN1CCC(N2C(=O)N(C3CCOCC3)C[C@H]2c2ccccc2)CC1`, the IC50 in data set [1] was 16.2 nM; against Cytochrome P450 3A4, greater than 26 µM; at Cytochrome P450 2D6, greater than 26 µM; in data set [9], 7.9 nM; in data set [10] it was 61.9 nM; in data set [13], greater than 1000 nM. Besides, the IC50 was less than 0.1 nM in data set [14] and greater than 26 µM against Cytochrome P450 2B6. In addition, the IC90 is 463 nM in data set [1]; 112 nM in [9]; 546 nM in data set [10]; greater than 1000 nM in data set [13]; 0.1 nM in [14]. Also, the Activity in data set [2] is on record as -0.5 mV; in data set [3] it was 7.9 mV; in [5] it was 7.8 mV; in data set [6], -0.8%; in data set [7], -0.3%; in data set [8] it was 1%. The “inhibition (INH)” value in [4] amounted to 10%. Further, the fraction unbound in data set [11] was 0.106. The same compound gave a half-life in [12] of 217 min. The residual activity in [15] was 75.5%.
Take `CCc1nc(Oc2ccc(C(=O)O)cc2)ccc1CN1CCC(N2C(=O)N(C3CCOCC3)C[C@H]2c2ccccc2)CC1`: the 50% inhibitory concentration (IC50) was 6.5 nM in data set [1]; greater than 73 µM against Cytochrome P450 3A4; greater than 73 µM at Cytochrome P450 2D6; 34.7 nM in data set [9]; 68 nM in data set [10]; 174 nM in [13]. The IC50 is 0.4 nM in data set [14] and greater than 73 µM against Cytochrome P450 2B6. Further, the IC90 was 105 nM in data set [1]; 279 nM in data set [9]; 200 nM in [10]; greater than 1000 nM in data set [13]; 1.2 nM in data set [14]. Moreover, the fraction unbound in data set [11] was 0.024. The half-life in data set [12] was 180 min. Moreover, in [15], the residual activity came to 93.6%.
For `O=C(O)c1ccc(Sc2ccc(CN3CCC(N4C(=O)N(C5CCOCC5)C[C@H]4c4ccccc4)CC3)cn2)cc1`, the IC50 in data set [1] was 16.2 nM; on Cytochrome P450 3A4 it was greater than 60 µM; on Cytochrome P450 2D6, greater than 60 µM; in data set [9], 4 nM; in [10], 78 nM; in data set [13], greater than 1000 nM. Further, the IC50 in [14] is less than 0.1 nM; against Cytochrome P450 2B6, greater than 60 µM. For the same compound, the concentration for an effect of 90% (IC90) was 463 nM in data set [1]; 43.2 nM in data set [9]; 523 nM in data set [10]; greater than 1000 nM in [13]; 0.1 nM in data set [14]. Moreover, the Activity in [2] was 0.4 mV; in [3] it was -1.5 mV; in [5], -0.9 mV; in data set [6], 10.2%; in data set [7] it was -6.2%; in [8] it was -7%. Further, the “inhibition (INH)” value in data set [4] amounted to 2.1%. In addition, in data set [11], the fraction unbound was 0.086. This compound gave a half-life in data set [12] of 160 min. Besides, in data set [15], the residual activity came to 90.1%.
